Hits are enriched below; roughly 3.9% of the tested compounds scored in any of these assays.
XBP1 UPR activ: activators of adaptive arm of unfolded protein response (XBP1). CHO-XBP1 luciferase reporter, IRE1-XBP1 UPR activation, luminescence; percent of tunicamycin response, DMSO as zero. activation, % at 20 µM. 0.33% of 330,000 active. AID 463104;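 active = versus positive control, 20 µM dose yields 30% or more activation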;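 note: 100% = tunicamycin at 10 µg/mL and 0% = DMSO only wells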
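Assay system: CHO-XBP1 luciferase reporter cells; Schedule: 6 h treatment, 37 °C; Detection: glow luminescence from Steady-Glo reagent; Benchmarks: high control tunicamycin 10 µg/mL final, low control DMSO vehicle only.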
Gli-Sufu block: antagonists of Gli-Sufu signaling | Sufu-KO-LIGHT fibroblasts, Gli luciferase reporter luminescence | inhibition, % at 5 µM | 0.74% of 340,000 active | AID 588413;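 active = inhibition above about 55%, limit read from the data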;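 note: 0% = DMSO-treated cells and 100% = wells with medium but no cells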
Jurkat NFkB inh: inhibitors of the PMA/ionomycin-induced NF-kB reporter in Jurkat cells. PMA/ionomycin-induced NF-kB luciferase reporter, luminescence. inhibition, % at 4 µM. 0.53% of 330,000 active; in the data active = inhibition above about 50%
697 NFkB inh: inhibitors of the PMA/ionomycin-induced NF-kB reporter in 697 B cells | 697 B-cell NF-kB luciferase reporter, 16 h | inhibition, % at 4 µM | 0.33% of 330,000 active | AID 435022; in the data active = inhibition above about 35%
UPR CHOP act: apoptotic UPR (CHOP) activation | CHO-CHOP luciferase reporter, luminescence; percent of tunicamycin response over DMSO baseline | activation, % at 10 µM | 0.34% of 330,000 active | AID 449763;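 active = at 10 µM dose, activation of 40% or more, normalized to positive control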;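 note: 100% = tunicamycin at 10 µg/mL and 0% = DMSO alone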
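System: CHO-CHOP luciferase reporter cell line | Buffer or medium: F12 medium containing 10% fetal bovine serum | Doses: One dose, 10 µM in 0.5% DMSO | Times: 6 h compound exposure at 37 °C after overnight seeding | Signal: Luciferase luminescence | Read-out: % activation vs tunicamycin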
CHOP inhibitor: blocks CHOP induction under ER stress; CHO-K1 CHOP-promoter luciferase, tunicamycin-induced, 15-18 h; inhibition, % at 10 µM; 3.8% of 220,000 active; AID 2732;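 active = compounds that reduced the stress-induced luciferase reporter signal by more than about 70% of percent inhibition, limit read from the data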;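 note: 0% = tunicamycin plus vehicle and 100% = wells without tunicamycin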
CHOP UPR conf: confirmation of apoptotic unfolded protein response (CHOP) activators; shares compounds with UPR CHOP act; CHO-CHOP cells, CHOP-luciferase reporter luminescence; percent of tunicamycin response, DMSO as zero; activation, % at 10 µM; 64% of 1,000 active; AID 463112; in the data active = activation above about 33%;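 note: 0% = DMSO wells and 100% = tunicamycin 10 µg/mL wells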
XBP1 UPR conf: adaptive UPR (XBP1) activation, confirmed | AID 485299 | shares compounds with XBP1 UPR activ | 63% of 1,000 active | CHO-XBP1 IRE1-XBP1 luciferase reporter, luminescence | activation, % at 20 µM;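 active = reporter signal at least 30% of the positive control's activation in two or more of four replicate wells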;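 note: plate controls were DMSO negative control for no effect and tunicamycin 10 µg/mL positive control for full effect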
Numbers without * were called inactive; x = not tested or not shown.

SMILES	XBP1 UPR activ	Gli-Sufu block	Jurkat NFkB inh	697 NFkB inh	UPR CHOP act	CHOP inhibitor	CHOP UPR conf	XBP1 UPR conf
CC(C)(C)C(=O)NC(=S)NNC(=O)c1ccc(-c2ccccc2)cc1	72*	29	-19	-161	69*	92*	84*	50*
CCCN1Cc2cccc(C(=O)Nc3ccc(-c4nc5ccccc5[nH]4)cc3)c2C1=O	38*	-4	-7	11	42*	75*	41*	29
Cc1ccc(-c2nn3c(C)nnc3c3ccccc23)cc1S(=O)(=O)NC(C)c1ccccc1 (stereo not drawn)	7	-11	-8	19	5	-11	x	x
Cc1ccc(NC(=O)/C(C#N)=C/c2cn(CC(=O)NCc3ccco3)c3ccccc23)cc1C	235*	2	-22	9	124*	-47	0	-1
Cc1ccc2nc(NC(=O)c3ccc(-c4nc5ccccc5s4)s3)sc2c1	66*	8	-2	-35	69*	60	26	89*
CCOC(=O)NC(NCc1ccccc1)(C(F)(F)F)C(F)(F)F	-1	30	-3	-1	1	3	x	x
C/C(CCC12CC3CC(CC(C3)C1)C2)=N\NC(N)=S	83*	40	11	20	220*	41	96*	63*
O=C(CCc1nnc2ccc(NCc3ccco3)nn12)N1CCN(c2ccc(F)cc2)CC1	0	-8	-7	-39	-1	x	x	x
Cc1ccc(NC(=O)CNc2cccc(S(=O)(=O)N3CCOCC3)c2)cc1F	-2	-3	15	-6	2	x	x	x
COc1ccccc1N(CC(=O)NC1CCCC1)C(=O)CCC(=O)Nc1ccccn1	-3	-13	20	9	1	x	x	x
CC(C)C(NC(=O)c1ccccc1)C(=O)OCn1nnc2ccccc2c1=O (stereo not drawn)	-1	x	8	6	0	x	x	x
O=C(CSc1nc2ccc(Nc3nc(N4CCOCC4)nc(N4CCOCC4)n3)cc2s1)Nc1ccccc1F	277*	12	19	6	106*	x	111*	302*
CC(C)N(CCNC(=O)C1CCCN(c2ncnc3c2nc2n3CCCCC2)C1)Cc1ccccc1 (stereo not drawn)	-1	23	-1	1	0	x	x	x
Cc1ccc(NC(=O)N2CCCC2C(=O)Nc2nnc(C(C)C)s2)cc1 (stereo not drawn)	3	-44	-1	9	1	x	x	x
CCOC(=O)c1cc(NC(=O)c2ccc(Cl)cc2)c(=O)n2c1oc1ccc(Cl)cc12	39*	4	17	2	70*	16	8	45*
COc1cccc2sc(N3CCN(c4nc5ccccc5s4)CC3)nc12	94*	-19	20	13	88*	80*	42*	86*
CCOc1ccc(-n2c(C)cc(C(=O)CCl)c2C)cc1	70*	5	-4	7	244*	-427	621*	202*
O=C(O)C1=CC[C@@H](c2ccc(Cl)cc2)N(S(=O)(=O)c2ccc(Cl)cc2)[C@H]1c1ccc(Br)cc1	3	2	22	1	2	x	x	x
CCN(CC)c1ccc(C(=O)OCC(=O)Nc2cc3oc4ccccc4c3cc2OC)cc1	178*	-20	-18	-5	55*	-1	30	121*
Cn1c(=O)c(NCCO)c2c3c(cccc31)C(=O)c1ccccc1-2	-1	-2	5	1	-3	38	x	x
NC(=O)NC(Cc1ccccc1)c1ccccc1 (stereo not drawn)	-1	-2	-8	-8	-1	-13	x	x
N#Cc1ccccc1COC(=O)CCCC1=NS(=O)(=O)c2ccccc2N1	-2	-10	3	0	-1	x	x	x
[O-]/[N+](=C/c1ccccc1)c1ccccc1	1	-10	-11	6	4	x	x	x
CCOC(=O)c1ccccc1NC(=O)COC(=O)c1ccc(OCC(=O)N2CCOCC2)c(OCC)c1	x	7	x	x	x	x	x	x
CCCCNc1c(-c2ccc(OC)c(Sc3ccc(OC)cc3)c2)nc2cnccn12	16	4	1	-14	5	x	x	x
SMILES	XBP1 UPR activ	Gli-Sufu block	Jurkat NFkB inh	697 NFkB inh	UPR CHOP act	CHOP inhibitor	CHOP UPR conf	XBP1 UPR conf
CCCCN=C1SC(C(=O)Nc2sc3c(c2C(=O)OC)CCC3)C(N)=C1C(=O)N1CCOCC1 (stereo not drawn)	166*	6	4	13	109*	x	2	16
CCOc1ccccc1-c1nc(CN2CCCN(C(=O)c3ccco3)CC2)c(C)o1	-1	3	-3	-25	2	x	x	x
OCCNc1nc(Nc2ccc(Br)cc2)nc2ccccc12	41*	32	1	-11	76*	5	60*	46*
N#Cc1cccc(NCC(=O)Nc2cccc(S(=O)(=O)N3CCCCC3)c2)c1	-3	7	-16	-4	0	x	x	x
CS(=O)(=O)N(CC(=O)N1CCN(c2ccccc2F)CC1)C1CCCCC1	-1	13	-3	2	0	2	x	x
N#CC1(C#N)COC23CCCCC2C1(C#N)C(=N)O3 (stereo not drawn)	-4	8	1	-24	65*	-197	55*	x
Cn1nc(C(=O)Nc2cccc(C(F)(F)F)c2)ccc1=O	-2	12	10	2	0	-11	x	x
CCOC(=O)c1ccc(-c2ccc(/C=N/NC(=O)CN(c3cccc(C)c3)S(C)(=O)=O)o2)cc1	115*	-41	-54	-77	55*	79*	50*	48*
CCCNC(=O)/C(C#N)=C1\N=C(NC(=O)c2cccs2)c2ccccc21	45*	-11	-9	-37	1	x	x	66*
O=C(N[C@H]1C/C=C\C[C@H](CC(=O)N(CCO)Cc2ccccc2)C(=O)N[C@H](Cc2c[nH]c3ccccc23)COC1=O)OCC1c2ccccc2-c2ccccc21	-4	45	-5	-16	1	x	x	x
CCCCN(c1nc2ccccc2nc1Cl)S(=O)(=O)c1ccc(C)cc1	-3	37	3	-10	2	x	x	x
O=C(NCCOc1ccccc1)C1CCC(=O)N(C2CCCCCC2)C1 (stereo not drawn)	-8	1	-4	3	-1	x	x	x
CCc1nnc(NC(=O)CSc2nc(-c3ccccc3)cc(-c3ccc(OC)cc3)c2C#N)s1	58*	5	-5	4	93*	45	105*	26
Cc1ccc(Cc2cnc(NC(=O)/C(C#N)=C/c3ccc(-c4ccc([N+](=O)[O-])cc4)o3)s2)cc1	136*	6	-1	-11	123*	-8	78*	166*
Oc1cc(-c2ccncc2)cc2cccnc12	34*	50	17	-3	70*	x	66*	16
